From paper PMC6364161 (Journal of Veterinary Research, 2018)
pIC50: −log10 of the molar value.

Columns and labels:
HK-2 cells = settings: MTT assay, 480 μM; cited from earlier work
BALB/3T3 cells [1] = assay: MTT reduction assay, BALB/3T3 cells; type: cell-based, Mouse; settings: for cell viability at low doses / cell viability: MTT; for cell viability at low doses: BALB/3T3, 100 and 200 μM; for cell viability: BALB/3T3, 100 to 1,400 μM, 24 h, compared to control
In short: (§1)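 Cells were plated at 2 × 10^5 cells/mL and cultured 24 h: BALB/3T3 in DMEM with 10% heat-inactivated calf serum, HepG2 in EMEM with 10% heat-inactivated FBS. Medium was then replaced with test compound at 100–1,400 μM, diluted from a 10 mM PBS stock, for 24 h. MTT reduction was read spectrophotometrically as viability relative to untreated control (100%), and IC50 was taken from the dose-response curve. Six independent experiments, triplicate wells.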

HepG2 cells [2] = assay: MTT reduction assay, HepG2 cells; type: cell-based, human; settings: for cell viability at low doses / cell viability: MTT; for cell viability at low doses: HepG2, 100 and 200 μM; for cell viability: HepG2, 100 to 1,400 μM, 24 h, compared to control; for pIC50: MTT assay, HepG2, 24 h incubation
In short: as §1

BALB/3T3 cells [3] = assay: LDH release assay, BALB/3T3 cells; type: cell-based, Mouse; settings: for LDH leakage (membrane integrity): LDH release, BALB/3T3, 100 to 1,400 μM, 24 h; for pIC50: LDH leakage assay, BALB/3T3, 24 h incubation
In short: (§2)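 Test compounds (10 mM stock in PBS) were diluted in complete medium: DMEM plus 10% heat-inactivated calf serum for BALB/3T3 cells, EMEM plus 10% heat-inactivated FBS for HepG2 cells. Cells were seeded at 2 × 10^5 cells/mL, grown 24 h, then exposed to 100–1,400 μM for 24 h at 37 °C, 5% CO2. Released LDH was taken as a percentage of total LDH absorbance, and IC50 was read from the dose-response curve. Six independent experiments, three wells each.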

HepG2 cells [4] = assay: LDH release assay, HepG2 cells; type: cell-based, human; settings: for LDH leakage (membrane integrity): LDH release, HepG2, 100 to 1,400 μM, 24 h; for pIC50: LDH leakage assay, HepG2, 24 h incubation
In short: as §2

BALB/3T3 cells [5] = assay: Neutral red uptake assay, BALB/3T3 cells; type: cell-based, Mouse; settings: NRU; for cell viability at low doses: BALB/3T3, 100, 200, and 400 μM; for cell viability: BALB/3T3, 100 to 1,400 μM, 24 h
In short: (§3)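 Neutral red uptake, a measure of lysosomal activity. BALB/3T3 cells were grown in DMEM with 10% heat-inactivated calf serum and HepG2 cells in EMEM with 10% heat-inactivated FBS, both seeded at 2 × 10^5 cells/mL for 24 h. Cells were then exposed for 24 h to test compound at 100–1,400 μM, diluted in medium from a 10 mM PBS stock. Viability was measured spectrophotometrically against control cells, and IC50 was read from the dose-response curve. Six independent experiments, three wells per treatment.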

HepG2 cells [6] = assay: Neutral red uptake assay, HepG2 cells; type: cell-based, human; settings: for cell viability at low doses / cell viability: NRU; for cell viability at low doses: HepG2, 100, 200, and 400 μM; for cell viability: HepG2, 100 to 1,400 μM, 24 h
In short: as §3

Structure (SMILES)	cell viability (HK-2 cells)	cell viability at low doses (BALB/3T3 cells [1])	cell viability (BALB/3T3 cells [1])	cell viability at low doses (HepG2 cells [2])	cell viability (HepG2 cells [2])	LDH leakage (membrane integrity) (BALB/3T3 cells [3])	LDH leakage (membrane integrity) (HepG2 cells [4])	cell viability at low doses (BALB/3T3 cells [5])	cell viability (BALB/3T3 cells [5])	cell viability at low doses (HepG2 cells [6])	cell viability (HepG2 cells [6])	pIC50 (BALB/3T3 cells [1]; MTT assay, BALB/3T3, 24 h incubation)	pIC50 (HepG2 cells [2])	pIC50 (BALB/3T3 cells [3])	pIC50 (HepG2 cells [4])	pIC50 (HepG2 cells [6]; NRU assay, HepG2, 24 h incubation)
CC(=O)[O-].CC(=O)[O-].[Ni+2] [Ni (II) acetate]	less than 50%															
O.O.O.O.O.O.[Cl-].[Cl-].[Cl-].[Fe+3] [Iron chloride, FeCl3 × 6H2O]		increased	significantly decreased in a concentration-dependent manner	increased	significantly decreased in a concentration-dependent manner	increasingly significant LDH leakage	increasingly significant LDH leakage	increased	significantly decreased in a concentration-dependent manner	increased	significantly decreased in a concentration-dependent manner					
[Cl][Ni][Cl] [Nickel chloride, NiCl2]		increased	significantly decreased in a concentration-dependent manner	increased	significantly decreased in a concentration-dependent manner	increasingly significant LDH leakage	increasingly significant LDH leakage	increased	significantly decreased in a concentration-dependent manner	increased	significantly decreased in a concentration-dependent manner	3.15	3.40	3.52	3.10	
[Cl-].[Cl-].[Cl-].[Fe+3] [Iron chloride, FeCl3 × 6H2O]													2.89	3.26	3.05	2.92
